The source of these data is ChEMBL document CHEMBL1799918, “Growth inhibitory activities of oxyprenylated and non-prenylated naturally occurring phenylpropanoids in cancer cell lines” (Bioorg Med Chem Lett, 2011).

A short description of assay [1]: Cytotoxicity against human U373 cells after 72 hrs by MTT assay. Type of assay: functional, cell-based, U-373MG ATCC. The following applies: U373 MG. In a few lines: (§1)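 MTT colorimetric assay on human cancer cell lines; IC50 growth inhibitory concentration determined in vitro for each compound.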
In general terms: Tetrazolium assays rely on reduction of a dye to a coloured formazan, in cell work by metabolically active cells.

The nature of assay [2]: Cytotoxicity against human OE21 cells after 72 hrs by MTT assay. The following applies: OE21, 72 h. Type of assay: functional, cell-based. The method in brief:
as §1

The subject of assay [3] is A549. Nature of the assay: Cytotoxicity against human A549 cells after 72 hrs by MTT assay. Type of assay: functional, cell-based. The following applies: A549, 72 h. The method in brief:
as §1

Assay [4] deals with PC-3. Nature of the assay: Cytotoxicity against human PC3 cells after 72 hrs by MTT assay. Type of assay: functional, cell-based. The following applies: PC-3, 72 h. The method in brief:
as §1

Assay [5] has as its system SK-MEL-28. Nature of the assay: Cytotoxicity against human SK-MEL-28 cells after 72 hrs by MTT assay. Type of assay: functional, cell-based. The following applies: SK-MEL-28, 72 h. In a few lines: as §1
For assay [6], the system named is LoVo. In words: Cytotoxicity against human LoVo cells after 72 hrs by MTT assay. Type of assay: functional, cell-based. In a few lines: as §1
Assay [7] is described as follows: Induction of human U373 cell death assessed as morphological changes at MTT assay-related IC50 after 72 hrs by quantitative video microscopy. Type of assay: functional, U-373MG ATCC.
Assay [8] in a line: Cytotoxicity against human U373 cells assessed as growth inhibition at MTT assay-related IC50 by quantitative video microscopy relative to control. Type of assay: functional, U-373MG ATCC.

As for `CC(=O)c1c(O)cc(OC/C=C(\C)CC/C=C(\C)CCC=C(C)C)cc1O`, the IC50 worked out at 33 µM in assay [1]; 18 µM in assay [2]; 26 µM in assay [3]; 38 µM in assay [4]; 33 µM in assay [5]; 32 µM in assay [6]. Moreover, the Activity in assay [7] is 42%. Besides, in assay [8], the “growth inhibition (GI)” value amounted to 70%.
As for `CC(C)=CCOc1ccc2ccc(=O)oc2c1O`, the IC50 was over 100 µM in assay [1]; over 100 µM in assay [2]; over 100 µM in assay [3]; over 100 µM in assay [4]; over 100 µM in assay [5]; 92 µM in assay [6].
`COc1cc(C(=O)O)ccc1OCC=C(C)C`: the half-maximal inhibitory concentration (IC50) in assay [1], in assay [2], in assay [3], in assay [4], in assay [5] and in assay [6] was over 100 µM throughout.
`CC(=O)c1ccc(OCC=C(C)C)cc1O`: the concentration for half-maximal inhibition (IC50) in assay [1], in assay [2], in assay [3], in assay [4], in assay [5] and in assay [6] was over 100 µM each time.
For the compound `CC(C)=CCC/C(C)=C/COc1cc(O)c2c(c1)C(=O)c1cc(C)cc(O)c1C2=O`, the IC50 in assay [1] is 18 µM; in assay [2], over 100 µM; in assay [3] it was 32 µM; in assay [4], 30 µM; in assay [5], 40 µM; in assay [6] it was 14 µM. In addition, in assay [7], the Activity amounted to 100%. In addition, the “growth inhibition (GI)” value in assay [8] is listed as 90%.
As to `COc1cc(/C=C/C=O)cc(OC)c1OCC=C(C)C`, the half-maximal inhibitory concentration (IC50) was 30 µM in assay [1]; 29 µM in assay [2]; 68 µM in assay [3]; 28 µM in assay [4]; 32 µM in assay [5]; 31 µM in assay [6]. In addition, the Activity in assay [7] is 100%. Moreover, the “growth inhibition (GI)” value in assay [8] stood at 90%.
For `COc1cc(/C=C/C=O)ccc1OC/C=C(\C)CCC=C(C)C`, the IC50 in assay [1] came out at 7 µM; in assay [2], 34 µM; in assay [3], 5 µM; in assay [4] it was 24 µM; in assay [5], 28 µM; in assay [6] it was 12 µM. Further, the Activity in assay [7] is on record as 26%. In assay [8], the “growth inhibition (GI)” value is given as 80%.
In the case of `COc1cc(/C=C/CO)cc(OC)c1OCC=C(C)C`, the IC50 in assay [1], in assay [2], in assay [3], in assay [4], in assay [5] and in assay [6] was over 100 µM each time.
As for `COc1cc(/C=C/CO)ccc1OC/C=C(\C)CCC=C(C)C`, the IC50 in assay [1] came to 25 µM; in assay [2], 23 µM; in assay [3] it was 29 µM; in assay [4], 21 µM; in assay [5] it was 31 µM; in assay [6] it was 27 µM. For the same compound, the Activity in assay [7] was 41%. Also, the “growth inhibition (GI)” value in assay [8] stood at 80%.
On to `COc1cc(/C=C/CO)cc(OC)c1O`, for which the half-inhibitory concentration (IC50) was over 100 µM in assay [1]; 80 µM in assay [2]; over 100 µM in assay [3]; over 100 µM in assay [4]; over 100 µM in assay [5]; over 100 µM in assay [6].
`CC(C)=CCC/C(C)=C/COc1ccc(/C=C/C(=O)O)cc1`: the IC50 in assay [1], in assay [2], in assay [3], in assay [4], in assay [5] and in assay [6] was over 100 µM throughout.
Turning to `COc1cc(/C=C/C(=O)O)ccc1OC/C=C(\C)CCC=C(C)C`, the IC50 in assay [1], in assay [2], in assay [3], in assay [4], in assay [5] and in assay [6] was over 100 µM each time.
As for `CC(=O)c1ccc(O)cc1O`, the half-maximal inhibitory concentration (IC50) in assay [1] was over 100 µM; in assay [2], 45 µM; in assay [3] it was over 100 µM; in assay [4], over 100 µM; in assay [5] it was over 100 µM; in assay [6], 97 µM.
Consider `CC(=O)c1c(O)cc(OC/C=C(\C)CCC=C(C)C)cc1O`, for which the IC50 in assay [1] stood at 29 µM; in assay [2], 34 µM; in assay [3] it was 34 µM; in assay [4], 48 µM; in assay [5] it was 40 µM; in assay [6], 35 µM. In addition, the Activity in assay [7] was 15%. Also, the “growth inhibition (GI)” value in assay [8] is 80%.
On to `CC(C)=CCOc1ccc(C(=O)/C=C/c2ccc(O)cc2)c(O)c1`, for which the IC50 is 87 µM in assay [1]; 58 µM in assay [2]; 66 µM in assay [3]; over 100 µM in assay [4]; over 100 µM in assay [5]; 57 µM in assay [6]. Moreover, the Activity in assay [7] was determined as 17%. For the same compound, in assay [8], the “growth inhibition (GI)” value is reported as 70%.
Regarding `CC(=O)c1ccc(OC/C=C(\C)CCC=C(C)C)cc1O`, the IC50 in assay [1] worked out at 48 µM; in assay [2], 37 µM; in assay [3] it was 51 µM; in assay [4], 27 µM; in assay [5], 44 µM; in assay [6], 38 µM. The Activity in assay [7] came to 17%. Besides, in assay [8], the “growth inhibition (GI)” value is recorded as 80%.
On to `O=C(/C=C/c1ccccc1)c1ccc(O)cc1O` [2',4'-DIHYDROXYCHALCONE], for which the IC50 in assay [1] is over 100 µM; in assay [2], 49 µM; in assay [3], over 100 µM; in assay [4] it was over 100 µM; in assay [5], 75 µM; in assay [6] it was 81 µM.
Take `CC(=O)c1c(O)cc(O)cc1O` [2,4,6-TRIHYDROXYACETOPHENONE]: the IC50 in assay [1] is over 100 µM; in assay [2], 42 µM; in assay [3], 100 µM; in assay [4], over 100 µM; in assay [5], over 100 µM; in assay [6], 90 µM.
As to `CC(C)=CCOc1ccc2ccc(=O)oc2c1` [7-PRENYLOXYCOUMARIN], the IC50 in assay [1] is over 100 µM; in assay [2] it was 79 µM; in assay [3] it was over 100 µM; in assay [4] it was over 100 µM; in assay [5], over 100 µM; in assay [6] it was 82 µM.
Turning to `CC(C)=CCC/C(C)=C/COc1ccc2ccc(=O)oc2c1` [AURAPTENE], the IC50 in assay [1] came to 82 µM; in assay [2] it was 58 µM; in assay [3], 82 µM; in assay [4], 65 µM; in assay [5], 87 µM; in assay [6], 66 µM. For the same compound, the Activity in assay [7] was determined as 58%. Further, the “growth inhibition (GI)” value in assay [8] was 90%.
Turning to `COc1cc(/C=C/C(=O)O)ccc1OCC=C(C)C` [BOROPINIC ACID], the IC50 in assay [1], in assay [2], in assay [3], in assay [4], in assay [5] and in assay [6] was over 100 µM each time.
Regarding `COc1cc(/C=C/CO)ccc1O` [CONIFERYL ALCOHOL], the IC50 in assay [1] was 97 µM; in assay [2], 60 µM; in assay [3] it was 85 µM; in assay [4], 84 µM; in assay [5] it was over 100 µM; in assay [6] it was 64 µM. For the same compound, in assay [7], the Activity was 26%. Moreover, the “growth inhibition (GI)” value in assay [8] is on record as 80%.
Consider `CC(C)=CCOc1ccc(C(=O)/C=C/c2ccccc2)c(O)c1` [CORDOIN], for which the half-maximal inhibitory concentration (IC50) in assay [1] was 53 µM; in assay [2], 39 µM; in assay [3], 54 µM; in assay [4], 71 µM; in assay [5], 81 µM; in assay [6], 58 µM. In addition, in assay [7], the Activity stood at 88%. For the same compound, in assay [8], the “growth inhibition (GI)” value is 95%.
`O=C(O)/C=C/c1ccc(O)cc1` [COUMARIC ACID]: the concentration for half-maximal inhibition (IC50) in assay [1] is over 100 µM; in assay [2], 66 µM; in assay [3], over 100 µM; in assay [4], over 100 µM; in assay [5] it was over 100 µM; in assay [6], 82 µM.
Turning to `Cc1cc(O)c2c(c1)C(=O)c1cc(O)cc(O)c1C2=O` [EMODIN], the half-inhibitory concentration (IC50) in assay [1] was found to be 31 µM; in assay [2] it was 29 µM; in assay [3] it was 28 µM; in assay [4], 35 µM; in assay [5] it was 35 µM; in assay [6], 27 µM. Moreover, in assay [7], the Activity came to 99%. Besides, in assay [8], the “growth inhibition (GI)” value amounted to 90%.
For `COc1cc(/C=C/C(=O)O)ccc1O` [FERULATE], the IC50 in assay [1] is over 100 µM; in assay [2], 68 µM; in assay [3], over 100 µM; in assay [4] it was over 100 µM; in assay [5], over 100 µM; in assay [6] it was 95 µM.
On to `O=C(O)c1ccc(O)cc1` [PARABEN], for which the IC50 was over 100 µM in assay [1]; 71 µM in assay [2]; over 100 µM in assay [3]; over 100 µM in assay [4]; over 100 µM in assay [5]; 94 µM in assay [6].
Take `O=c1ccc2ccc(O)cc2o1` [UMBELLIFERONE]: the half-inhibitory concentration (IC50) in assay [1] is over 100 µM; in assay [2], 33 µM; in assay [3], over 100 µM; in assay [4] it was over 100 µM; in assay [5], over 100 µM; in assay [6], 97 µM.
With `CC(C)=CCOc1ccc(C(=O)O)cc1` [VALENCIC ACID], the IC50 in assay [1], in assay [2], in assay [3], in assay [4], in assay [5] and in assay [6] was over 100 µM throughout.
Regarding `COc1cc(C(=O)O)ccc1O` [VANILLIC ACID], the IC50 in assay [1] was over 100 µM; in assay [2], 61 µM; in assay [3], over 100 µM; in assay [4], over 100 µM; in assay [5], over 100 µM; in assay [6] it was 91 µM.

As a reminder, the IC50 is the concentration needed to halve the response being measured. Low values mean greater potency, high ones weaker potency.
